The subject of test [1] is Mus musculus. Put plainly: Toxicity against mouse L1210 Leukemia as number of animals survived/number of animals treated at the Optimal dose of 50 mg/kg; 6/6, dose range ip 400-12.5 mg/kg. Format: functional. The note with it: route intraperitoneal.
In test [2] the test system is Mus musculus. Put plainly: Tested for cures, represents a 30-day survival, ratio of treated and control was reported; dose range ip 400-12.5 mg/kg. In kind it is functional.
The subject of test [3] is Mus musculus. Description: Animal weight difference at the Optimal dose of 50 mg/kg against mouse L1210 Leukemia; dose range ip 400-12.5 mg/kg. The note with it: route intraperitoneal.
Test [4] relates to L1210 leukemia (Mus musculus). Put plainly: Tested for cures, represents a 30-day survival, ratio of treated and control against L1210 leukemia was reported; dose range ip 400-12.5 mg/kg.
Test [5] deals with Mus musculus. Description: Animal weight difference at the Optimal dose of 200 mg/kg against mouse L1210 Leukemia; dose range ip 400-12.5 mg/kg. Format: functional. The note with it: route intraperitoneal.
Test [6] concerns Mus musculus. Put plainly: Toxicity against mouse L1210 Leukemia as number of animals survived/number of animals treated at the Optimal dose of 200 mg/kg; 5/6, dose range ip 400-12.5 mg/kg. Format: functional. The note with it: route intraperitoneal.
Test [7] relates to Mus musculus. Description: Tested for cures, represents a 30-day survival, ratio of treated and control was reported; dose range ip 200-12.5 mg/kg. In kind it is functional.
Test [8] relates to Mus musculus. Description: Animal weight difference at the Optimal dose of 100 mg/kg against mouse L1210 Leukemia; dose range ip 200-12.5 mg/kg. The note with it: route intraperitoneal. In kind it is functional.
Test [9] concerns Mus musculus. Description: Toxicity against mouse L1210 Leukemia as number of animals survived/number of animals treated at the Optimal dose of 100 mg/kg; 6/6, dose range ip 200-12.5 mg/kg. Format: functional. The note with it: route intraperitoneal.
In test [10] the test system is Mus musculus. Put plainly: Tested for cures, represents a 30-day survival, ratio of treated and control against Ependymoblastoma Tumor was reported; dose range 16-2 mg/kg. In kind it is functional. A digest of the protocol: (§1)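 Mouse ependymoblastoma implanted intracerebrally to test CNS antitumour activity. Groups of 10 mice were dosed on days 1-5 over the stated dose range. Toxicity is scored as survivors on day 5 after the first injection. Activity is given as % T/C at the optimum dose, and a cure is defined as 30-day survival.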

The test system of test [11] is Mus musculus. Put plainly: Animal weight difference at the Optimal dose of 16.0 mg/kg against Ependymoblastoma Tumor; dose range 16-2 mg/kg.
For test [12], the system named is Mus musculus. Put plainly: Toxicity against Ependymoblastoma Tumor number of animals survived/number of animals treated at the Optimal dose of 16.0 mg/kg; dose range 16-2 mg/kg.
The subject of test [13] is Mus musculus. Description: Toxicity against mouse L1210 Leukemia as number of animals survived/number of animals treated at the Optimal dose of 200 mg/kg; 6/6, dose range ip 200-12.5 mg/kg. In kind it is functional. The note with it: route intraperitoneal.
Test [14] concerns Mus musculus. Description: Animal weight difference at the Optimal dose of 25 mg/kg against mouse L1210 Leukemia; dose range ip 50-6.25 mg/kg. Particulars: route intraperitoneal.
For test [15], the system named is Mus musculus. Description: Tested for cures, represents a 30-day survival, ratio of treated and control against Ependymoblastoma Tumor was reported; dose range 12-0.75 mg/kg. In kind it is functional. The method, boiled down: as §1
The subject of test [16] is Mus musculus. Description: Toxicity against Ependymoblastoma Tumor number of animals survived/number of animals treated at the Optimal dose of 12.0 mg/kg; dose range 12-0.75 mg/kg. In kind it is functional. The method, boiled down:
as §1

The subject of test [17] is Mus musculus. Put plainly: Toxicity against mouse L1210 Leukemia as number of animals survived/number of animals treated at the Optimal dose of 25 mg/kg; 6/6, dose range ip 50-6.25 mg/kg. Particulars: route intraperitoneal.
For test [18], the system named is Mus musculus. Description: Tested for cures, represents a 30-day survival, ratio of treated and control was reported; dose range ip 50-6.25 mg/kg. Format: functional.
For test [19], the system named is Mus musculus. Put plainly: Animal weight difference at the Optimal dose of 12.0 mg/kg against Ependymoblastoma Tumor; dose range 12-0.75 mg/kg. In kind it is functional.

Each structure is given as a SMILES string.

Take `CCCN(N=O)C(=O)Nc1ccc(C2CC(=O)N(C)C2=O)cc1` (stereo unspecified): the Ratio in test [1] was 6. Further, in test [2], the T/C (as a rule, the result in the treated group divided by that in the control group, in per cent) is given as 109%. Besides, in test [3], the T-C was 0.8 g.

In the case of `CCCCN(N=O)C(=O)Nc1ccc(C2CC(=O)N(C)C2=O)cc1` (stereo unspecified), the T/C in [4] is given as 120%. In [5], the T-C is listed as -2.8 g. Besides, the Ratio in test [6] worked out at 5.

Regarding `CN(N=O)C(=O)Nc1ccc(C2CC(=O)N(C)C2=O)cc1` (stereo unspecified), in test [7], the T/C amounted to 127%. The compound also gave a T-C in test [8] of -1.2 g. The Ratio in test [9] was 6.

As to `O=NN(CCCl)C(=O)NCCCl` [CARMUSTINE], in test [10], the T/C is reported as 300%. This compound also came in with a T-C in [11] of -3.4 g. The Ratio in test [12] stood at 10.

For the compound `CCN(N=O)C(=O)Nc1ccc(C2CC(=O)N(C)C2=O)cc1` (stereo unspecified), the T/C in test [7] was determined as 126%. For the same compound, the T-C in [8] was -3.8 g. For the same compound, the Ratio in test [13] came out at 6.

For the compound `CN1C(=O)CC(c2ccc(NC(=O)N(CCCl)N=O)cc2)C1=O` (stereo unspecified), the T-C is -4.6 g in test [14] and -3.8 g in test [19]. Also, the T/C in [15] was 240%; in [18], 196%. The Ratio in test [16] came out at 9; in test [17], 6.
